Source: PubChem BioAssay
Hits are enriched below; roughly 1.7% of the tested compounds scored in any of these assays.
M5 ag = human M5 muscarinic receptor agonists, primary screen, CHO-K1 cells, Fluo-8 calcium fluorescence. Muscarinic acetylcholine receptor M5 (Homo sapiens), P08912. CHO-K1 hM5 cells; 0% DMSO wells, 100% maximal acetylcholine response. activation, % at 3 µM. 360,000 tested, 0.19% active. AID 624037, 2012;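 active means activation above the run's mean over test compounds plus 3 SD, cut at about 23% in these data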;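 further: signal is peak over basal fluorescence ratio across the kinetic read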
Target sequence (P08912 whole entry, looked up): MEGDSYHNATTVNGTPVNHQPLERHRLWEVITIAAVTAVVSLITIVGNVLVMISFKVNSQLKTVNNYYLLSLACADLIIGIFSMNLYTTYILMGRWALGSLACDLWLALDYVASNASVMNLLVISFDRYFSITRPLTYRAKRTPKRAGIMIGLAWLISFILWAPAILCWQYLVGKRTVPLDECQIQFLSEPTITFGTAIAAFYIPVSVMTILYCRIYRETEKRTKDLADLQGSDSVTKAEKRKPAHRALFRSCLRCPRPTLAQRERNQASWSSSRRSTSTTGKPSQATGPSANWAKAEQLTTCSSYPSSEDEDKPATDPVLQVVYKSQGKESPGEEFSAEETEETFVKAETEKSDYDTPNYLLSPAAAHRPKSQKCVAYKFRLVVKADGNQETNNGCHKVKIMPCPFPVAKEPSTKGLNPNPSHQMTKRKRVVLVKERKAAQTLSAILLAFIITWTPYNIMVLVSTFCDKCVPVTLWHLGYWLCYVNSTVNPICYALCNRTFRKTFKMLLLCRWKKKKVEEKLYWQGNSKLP
CHO-K1 Ca ag = counter-screen for M1 agonists: effect in parental CHO-K1 cells. Fluo-8 calcium fluorescence; scaled to maximal ATP response, vehicle zero. activation, % at 3 µM. 360,000 tested, 0.48% active. AID 602248, 2012; in the data active means activation above about 15%;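 further: untransfected CHO-K1 host cells lacking M1 receptor as counterscreen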
M5 PAM = human M5 muscarinic receptor positive allosteric modulators, primary screen, CHO-K1 cells, Fluo-8 calcium fluorescence; Muscarinic acetylcholine receptor M5 (Homo sapiens), P08912; activation, % at 3 µM; CHO-K1 hM5, ACh EC20 PAM; 0% = ACh EC20, 100% = ACh EC100; 360,000 tested, 0.3% active; AID 624038, 2012;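 active means activation above the run cutoff, the mean activation of all test compounds plus 3 SD, cut at about 18% in these data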
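system = human M5 receptor in CHO-K1 cells | compound = one concentration, 3 µM final (nominal) | schedule = Post-acetylcholine fluorescence recording 140 s | signal = Fluo-8 calcium dye fluorescence, kinetic read | benchmarks = low control EC20 acetylcholine (0%), high control EC100 acetylcholine (100%) | repeats = singlicate, one well per test compound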
M1 PAM parental = nonselective calcium activators in parental CHO-K1 cells, primary screen, counter-screen for M1 PAM project, cell-based, Fluo-8 calcium fluorescence, full deck, 1536-well. AID 602247, 2012. ATP EC20; 0% at ATP EC20, 100% at ATP max. 360,000 tested, 0.02% active. activation, % at 3 µM;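 active means activation above the run cutoff, the mean activation of all test compounds plus 3 SD, cut at about 40% in these data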;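 further: peak over basal fluorescence ratio in a 140 s read after ATP addition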
CHO-K1 Ca antag = counter-screen for M1 antagonists: effect in parental CHO-K1 cells; ATP-induced calcium, Fluo-8 fluorescence; inhibition, % at 3 µM; 360,000 tested, 0.6% active; AID 602250;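 active means inhibition above a per-plate cutoff, the plate's mean sample inhibition plus 3 SD, cut at about 24% in these data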
CHRM5 antagonist = human M5 muscarinic receptor antagonists, primary screen, CHO cells, Fluo-8 calcium fluorescence. Muscarinic acetylcholine receptor M5 (Homo sapiens), P08912. CHO-hM5 cells, ACh EC80. inhibition, % at 3 µM. 360,000 tested, 0.59% active. AID 624040, 2012;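 active means inhibition above a per-plate cutoff, the mean of that plate's test compounds plus 3 SD, cut at about 27% in these data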
Large screens that a line does not name were inactive.

O=C(c1ccc(=O)[nH]n1)N1CCN(S(=O)(=O)c2ccc3ccccc3c2)CC1	none
N=c1occ(C(=O)c2cc(F)ccc2O)cc1C(=O)NC1CCCCC1	CHO-K1 Ca antag 23.7
O=C(NNc1ccccc1Br)C(O)(c1cccc(C(F)(F)F)c1)c1cccc(C(F)(F)F)c1	CHRM5 antagonist 29
CCc1nonc1NC(=O)c1oc2cc(C)c(C)cc2c1C	none
Cc1cccc(NC(=O)c2sc(C)nc2C)c1	none
COC(=O)/C=C1\OCc2ccc(C)cc21	M5 PAM 19 (no result: CHO-K1 Ca ag, M1 PAM parental, CHO-K1 Ca antag)
COC(=O)C(C)Sc1nc(NCc2ccccc2)nc(N(C)C)n1 (stereo unspecified)	none
CC(=O)N1N=C(c2ccc(Cl)cc2)OC1c1ccc(C(C)C)cc1 (stereo unspecified)	M5 PAM 33
NC(=O)c1nsc(C(=O)N(c2cccc(F)c2)C(C(=O)NCC2CCCO2)c2cccs2)c1N (stereo unspecified)	CHO-K1 Ca ag 16
O=C(CSc1nc(N2CCOCC2)nc(N2CCOCC2)n1)Nc1ccc([N+](=O)[O-])cc1	M5 PAM 22
CN1CSC2=C(C#N)C(c3cccc(OCc4ccccc4)c3)CC(=O)N2C1 (stereo unspecified)	M5 ag 39.9
Cc1cccc(NC(=O)CCSc2ccccc2)c1C	none
O=C(CC(=O)N/N=C/c1ccccc1)NCc1ccccc1	CHO-K1 Ca ag 17
COc1ccc(Cn2c(C)nc([N+](=O)[O-])c2SCC(=O)O)cc1[N+](=O)[O-]	none
CCc1nnc(SCc2ccc(C(=O)OC)o2)n1N	M5 PAM 19
COCCCNC(=O)C1CC(=O)N(Cc2ccc(OC)cc2)C1 (stereo unspecified)	none
O=C(O)[C@@H]1CCCN1C(=O)c1ccccc1N1C(=O)[C@@H]2Cc3c([nH]c4ccccc34)C(c3cccc(Cl)c3)N2C1=O (stereo partly specified)	none
COc1ccc(C(=O)CN2C(=O)NC3(CCCCC3)C2=O)cc1OC	CHO-K1 Ca ag 19
CS(=O)(=O)N(CC(=O)N1CCCCCC1)c1cccc([N+](=O)[O-])c1	M5 PAM 18
Cc1cc(C)cc(NC(=O)CSc2nnc(C3CC3)n2CC2CCCO2)c1 (stereo unspecified)	none
CCn1c(=O)n(CC(=O)Nc2ccc(F)cc2)c(=O)c2ccccc21	CHO-K1 Ca antag 29
O=[N+]([O-])c1ccc(Nc2ccc(Cl)cc2)nc1	CHRM5 antagonist 31
CC(C)(C)C(=O)NC(=S)NNC(=O)C(c1ccccc1)c1ccccc1	M5 ag 111, CHO-K1 Ca ag 107, CHO-K1 Ca antag 47, CHRM5 antagonist 52
CCc1nc2ccc(C(=O)NCCc3ccccn3)cn2c1N(C)Cc1nccs1	none
CCCCC[C@H](O)/C=C/[C@H]1CCC(=O)[C@@H]1CCCCCCC(=O)N1CCCCC1CO (stereo partly specified)	CHO-K1 Ca ag 16, CHO-K1 Ca antag 53
Cc1cc(C(=O)NNC(=O)C(CCC(N)=O)NS(=O)(=O)c2ccc(Cl)cc2)c(C)o1 (stereo unspecified)	none
Cc1c(NC(=O)c2ccc(S(=O)(=O)N3CC(C)OC(C)C3)cc2)c(=O)n(-c2ccccc2)n1C (stereo unspecified)	CHO-K1 Ca antag 32
CCc1cc(CNC(=O)C2CCC(=O)N(CCc3ccc(OC)cc3)C2)on1 (stereo unspecified)	CHRM5 antagonist 28
CCNC(=O)C1CC(=O)N(CCCc2ccccc2)C(=Nc2ccccc2)S1 (stereo unspecified)	CHO-K1 Ca ag 19
COc1cnn(-c2ccc(C)cc2)c(=O)c1Cl	CHO-K1 Ca antag 25
CC(C)N1CCN(Cc2coc3ccccc3c2=O)CC1CCO (stereo unspecified)	none
CCNC(=O)Cn1c(=O)c(=O)n(Cc2ccccc2)c2ccc(Cl)cc21	none
Cc1ccccc1NC(=O)Cc1nc(COC(=O)c2cccc(C)c2O)cs1	none
CCCCc1nc2n[nH]c(N)c2c2c1CCCC2	M5 PAM 22
COc1cccc2cc(C(=O)Oc3ccccc3)c(=O)oc12	none
CC(C)(C)c1ccc(S(=O)(=O)Nc2ccc(Cc3ccncc3)cc2)cc1	CHO-K1 Ca antag 24.4
O=C(Oc1coc(CSc2ncccn2)cc1=O)c1ccc(Br)o1	none
CCCN(CCC)S(=O)(=O)c1cccc(-c2csc(C)n2)c1	CHO-K1 Ca ag 22
NC(=O)c1ccccc1N/C=C/C(=O)c1ccc(Cl)cc1Cl	M5 PAM 47
COC(=O)c1sccc1NC(=O)c1ccncc1	none
CCOC(=O)C1=C(O)/C(=C\c2ccc(CNC(=O)C(=O)Nc3ccccc3)o2)N=C1C	CHO-K1 Ca antag 28
COc1ccc(C)cc1S(=O)(=O)N1CCN(S(=O)(=O)c2cc(C)ccc2OC)CC1	none
O=C(c1ccco1)N1N=C(c2ccc3nccnc3c2)CC1c1ccccc1 (stereo unspecified)	M1 PAM parental 47
CNCc1ccccc1Sc1ccc(OC)c(OC)c1	none
CCOC(=O)N1CCC2(O)CCCCC2C1c1ccc(F)cc1 (stereo unspecified)	none
COC(=O)c1sc(NC(=O)CSc2nnnn2-c2ccc(C)cc2C)nc1C	CHO-K1 Ca antag 26
CN(CC(=O)Nc1ccc(Cl)c(S(=O)(=O)N2CCOCC2)c1)C(=O)c1cccs1	none
COc1ccc(OC)c(/C=N/NC(=O)CCc2n[nH]c(=O)[nH]c2=O)c1	none
Cc1[nH]c(=O)[nH]c(=O)c1S(=O)(=O)N1CCCCC1	none
O=S(=O)(Nc1ccc(Oc2ncccn2)c(Cl)c1)c1ccc(Cl)cc1	none
O=C(Oc1ccc(C(=S)N2CCOCC2)cc1)c1cccc([N+](=O)[O-])c1	CHO-K1 Ca antag 29
CCOC(=O)C1=C(N)Oc2cc(O)ccc2C1c1cccnc1 (stereo unspecified)	none
COc1ccc(NC(=O)CN2CCN(C3c4ccccc4-c4ccccc43)CC2)cc1	M1 PAM parental 53
CCc1nonc1NC(=O)c1oc2cc(C)c(Cl)cc2c1C	M5 PAM 25
Cc1ccccc1Cn1nnc(C(=O)Nc2ccc3c(c2)OCCO3)c1N	none
O=C(NCc1ccccc1)C(CCc1ccccc1)n1c(=O)c(-c2cc3ccccc3[nH]2)nc2ccccc21 (stereo unspecified)	none (no result: CHO-K1 Ca ag, M1 PAM parental, CHO-K1 Ca antag)
Cc1cc(OCC(=O)NCc2ccncc2)c2c(C)c(C)c(=O)oc2c1	none
O=C1c2cccc3c([N+](=O)[O-])ccc(c23)C(=O)N1c1ccccn1	CHRM5 antagonist 27.9
CCc1ccc(NC(=O)C2CCN(S(=O)(=O)c3cccs3)CC2)cc1	none
CCC1CCCCN1C(=O)CCCOc1ccccc1 (stereo unspecified)	none
NS(=O)(=O)c1ccc(-c2ccc(/C=N/Nc3ccc(C(=O)O)cc3)o2)cc1	none
